Laboratory results published in ChEMBL document CHEMBL1122031, “(+/-)-4-Aryl-4,5-dihydro-3H-1,3-benzodiazepines. 2. Nuclear-substituted analogues of (+/-)-4,5-dihydro-2,3-dimethyl-4-phenyl-3H-1,3-benzodiazepine and (+/-)-4,5-dihydro-2-ethyl-3-methyl-4-phenyl-3H-1,3-benzodiazepine as potential antidepressant agents” (1982).

Key:
Type in all cases: functional
Mus musculus [1] = test: Compound, administered perorally and was evaluated for prevention of amphetamine aggregation toxicity in mice; settings: po
Mus musculus [2] = test: Inhibition of tetrabenazine-induced ptosis (TBZ) in mice by peroral administration; settings: po
How it was run: (§1)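 Mice dosed with the compound and scored for prevention of tetrabenazine-induced ptosis. ED₅₀ was derived by linear regression analysis and reported with 95% confidence limits.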

Mus musculus [3] = test: Compound, administered intraperitoneally and was evaluated for inhibition of pentylenetetrazole (PTZ)-induced lethality in mice; settings: ip
Mus musculus [4] = species: Mus musculus; test: Inhibition of pentylenetetrazole (PTZ)-induced lethality in mice
Mus musculus [5] = species: Mus musculus; test: Evaluated for prevention of amphetamine aggregation toxicity in mice,
Rattus norvegicus = test: Compound, administered intraperitoneally and was evaluated for potentiation of the 5-hydroxytryptophan-induced behavioral syndrome in pargyline pretreated rats; settings: ip
Mus musculus [6] = test: Evaluated for antidepressant activity by inhibition of tetrabenazine-induced ptosis (TBZ) in mice by ip administration; how it was run: as §1

SMILES	ED50 (Mus musculus [1])	ED50 (Mus musculus [2])	ED50 (Mus musculus [3])	ED50 (Mus musculus [4]; Mus musculus, read-out: ED50)	ED50 (Mus musculus [5])	ED50 (Rattus norvegicus)	ED50 (Mus musculus [6])	ED50 (Mus musculus [4])
COc1ccc(C2Cc3ccccc3N=C(C)N2C)cc1 (centres undefined)	> 20 mg/kg	19.8 mg/kg	> 40 mg/kg					
CC1=Nc2ccccc2CC(c2ccc(Cl)cc2)N1C (centres undefined)		0.52 mg/kg		> 40 mg/kg	> 20 mg/kg	> 10 mg/kg		
CCC1=Nc2ccccc2CC(c2ccc(F)cc2)N1C (centres undefined)		8.4 mg/kg						
CCC1=Nc2ccc(Cl)cc2CC(c2ccccc2F)N1C (centres undefined)				> 40 mg/kg			> 20 mg/kg	>20 mg/kg
CCC1=Nc2ccccc2CC(c2ccc(Cl)cc2)N1C (centres undefined)				> 20 mg/kg			< 5 mg/kg	
CC1=Nc2ccc(Cl)cc2CC(c2ccccc2)N1C (centres undefined)				> 40 mg/kg	> 20 mg/kg		≥ 20 mg/kg	
CC1=Nc2ccccc2CC(c2ccc(C)cc2)N1C (centres undefined)		5.2 mg/kg		> 40 mg/kg	> 20 mg/kg	> 10 mg/kg		
CC1=Nc2ccccc2CC(c2ccccc2F)N1C (centres undefined)		7.6 mg/kg		> 40 mg/kg	> 20 mg/kg	> 10 mg/kg		
CCC1=Nc2ccccc2CC(c2ccc(OC)c(OC)c2)N1C (centres undefined)	> 20 mg/kg		> 40 mg/kg				8.2 mg/kg	
COc1ccc(C2Cc3ccccc3N=C(C)N2C)cc1OC (centres undefined)	> 20 mg/kg	5 mg/kg	> 40 mg/kg					
CCC1=Nc2ccccc2CC(c2ccccc2C)N1C (centres undefined)		3.1 mg/kg		> 40 mg/kg				>20 mg/kg
CCC1=Nc2ccccc2CC(c2ccccc2F)N1C (centres undefined)		7 mg/kg		> 40 mg/kg	> 20 mg/kg			
CN(C)CCC=C1c2ccccc2CCc2ccccc21 [AMITRIPTYLINE]		1.9 mg/kg						
CCC1=Nc2ccccc2CC(c2ccc(C)cc2)N1C (centres undefined)		6.1 mg/kg		> 40 mg/kg	> 20 mg/kg	> 10 mg/kg		
CC1=Nc2ccccc2CC(c2ccccc2Cl)N1C (centres undefined)				> 40 mg/kg	> 20 mg/kg		> 5 mg/kg	
CCC1=Nc2ccccc2CC(c2ccc(OC)cc2)N1C (centres undefined)	> 20 mg/kg	2.8 mg/kg	> 40 mg/kg					
CC1=Nc2ccccc2CC(c2ccccc2)N1C (centres undefined) [DAZEPINIL]		2.1 mg/kg		> 40 mg/kg	> 20 mg/kg	> 10 mg/kg		
CC1=Nc2ccc(Cl)cc2CC(c2ccccc2F)N1C (centres undefined)				> 40 mg/kg	> 20 mg/kg		> 20 mg/kg	
CC1=Nc2ccccc2CC(c2ccc(F)cc2)N1C (centres undefined)		3.6 mg/kg		> 40 mg/kg	> 20 mg/kg	> 10 mg/kg		
CCC1=Nc2ccc(Cl)cc2CC(c2ccccc2)N1C (centres undefined)				> 20 mg/kg			~20 mg/kg	>40 mg/kg
CCC1=Nc2ccccc2CC(c2ccccc2Cl)N1C (centres undefined)		4.1 mg/kg						
CC1=Nc2ccccc2CC(c2ccccc2C)N1C (centres undefined)		5.5 mg/kg		> 40 mg/kg	> 20 mg/kg			
CCC1=Nc2ccccc2CC(c2ccccc2)N1C (centres undefined)		1.6 mg/kg		> 40 mg/kg	> 20 mg/kg	> 10 mg/kg		
